Compounds with a hit are over-represented: about 1.6% of the library has one in this group of screens.
TCR CD3 inh: inhibitors of human TCR-CD3 interaction; TAMRA-labeled TCR probe fluorescence, biochemical; AID 651800; inhibition, % at 9.4 µM; 0.37% of 360,000 active; in the data active means inhibition above about 19%;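 further: recombinant mutant TCR 2C K166C tagged with TAMRA read by polarization; 0% = receptor in buffer alone and 100% = receptor with positive control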
DAGLB inhibitor: diacylglycerol lipase beta (human) inhibition | Q8NCG7 | HEK293T DAGLB membrane lysate, EnzChek fluorogenic substrate | inhibition, % at 5.17 µM | 0.059% of 340,000 active; in the data active means inhibition above about 34%;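 further: 0% = enzyme with vehicle and 100% = wells lacking enzyme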
mABHD4 FP: inhibits mouse alpha/beta hydrolase domain 4; AID 720543; 0.54% of 370,000 active; inhibition, % at 8.92 µM; Q8VD66; purified mABHD4, FP-Rh probe fluorescence polarization;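 active means inhibition exceeding the mean over every tested compound plus 3 SD, cut at about 30% in these data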;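 further: 0% = plate median of compound wells and 100% = S159A mutant with DMSO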
Target sequence (Q8VD66 whole entry, looked up, the tested form may be a part): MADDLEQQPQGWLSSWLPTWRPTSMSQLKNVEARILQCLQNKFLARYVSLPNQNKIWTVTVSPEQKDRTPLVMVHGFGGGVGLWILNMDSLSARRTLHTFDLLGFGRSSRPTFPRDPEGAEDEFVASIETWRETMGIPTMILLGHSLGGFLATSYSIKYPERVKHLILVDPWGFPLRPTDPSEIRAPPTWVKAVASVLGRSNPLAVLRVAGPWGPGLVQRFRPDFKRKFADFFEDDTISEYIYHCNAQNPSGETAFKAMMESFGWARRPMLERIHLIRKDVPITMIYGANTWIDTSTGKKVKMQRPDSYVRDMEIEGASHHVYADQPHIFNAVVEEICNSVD
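Test system: mABHD4 protein; Read-out basis: % inhibition; Incubation: 45 min + 60 min at 25 °C; Repeats: single replicate; Technique: fluorescence polarization with parallel and perpendicular emission, 525/598 nm; Compound: 8.92 µM, single dose; Benchmarks: full inhibition S159A mutant plus DMSO, zero as sample-well median.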
HTRA1 inh: inhibitors of human serine peptidase HTRA1; Q92743; recombinant HTRA1, FP-rhodamine activity-based probe, fluorescence polarization; inhibition, % at 5.96 µM; 0.5% of 340,000 active; in the data active means inhibition above about 36%;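 further: 0% = enzyme with DMSO and 100% = wells lacking enzyme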
SIAE primary: inhibitors of human sialic acid acetylesterase SIAE; SIAE FP-Rh probe binding, fluorescence polarization; 0.69% of 370,000 active; Q9HAT2; inhibition, % at 9.66 µM;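 active means inhibition above a cutoff: mean of compounds within the control limits plus 3 SD of those, cut at about 17% in these data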;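 further: 0% = plate median of compound wells and 100% = probe without SIAE protein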
mABHD4 conf: ABHD4 (mouse) inhibition, FP confirmation; inhibition, % at 8.92 µM; purified mABHD4, FP-Rh probe fluorescence polarization; 55% of 1,800 active; shares compounds with mABHD4 FP;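 active means mean inhibition across replicates above the hit cutoff set in the primary screen, cut at about 30% in these data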;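 further: 0% = wild-type ABHD4 with DMSO and 100% = catalytically dead S159A mutant with DMSO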
The depositor's hits bear a star; / = no result given.

SMILES	TCR CD3 inh	DAGLB inhibitor	mABHD4 FP	HTRA1 inh	SIAE primary	mABHD4 conf
Cc1cc(C)nc(OC(C(=O)O)C(OCCc2ccccc2)(c2ccc(F)cc2)c2ccc(F)cc2)n1 (stereo not drawn)	-4	13	40*	-10	0	43*
O=C1C=C(Nc2ccccc2O)c2ccccc2C1=O	3	-1	48*	26	6	-5
CC(C)C[C@H]1COc2cc(N3CCSCC3)ccc2S(=O)(=O)N1C	/	/	9	/	-2	/
Cn1ccc2c(/C=C/c3ccc(F)cc3)cc3c(c21)C1CCC3O1 (stereo not drawn)	3	/	17	/	-3	/
O=c1cc(CSc2ccc(Cl)cc2)[nH]c2[nH]n(-c3ccccc3)c(=O)c12	10	21	47*	20	14	26
CC[C@@]1(c2cccc(Cl)c2)C(=O)N(C(=O)OC(C)C)N1C(=O)OC(C)C	/	/	1	/	7	/
COc1ccccc1NC(=O)c1cc2c(CO)cnc(C)c2oc1=Nc1ccc(OC)c(OC)c1	-5	4	-10	17	-16	/
O=C1C(=O)c2ccccc2C(O)=C1CC=C(Cl)Cl	0	8	38*	15	1	17
Cc1ccc(C)c(S(=O)(=O)/N=C2\C=C(NS(=O)(=O)c3ccccc3)C(=O)c3ccccc32)c1	-7	28	46*	13	-4	58*
O=C(O)CC(C(=O)O)N1C(=O)/C(=C/C=C/c2ccco2)SC1=S (stereo not drawn)	3	0	35*	22	-8	3
Cc1ccc(-n2[nH]c(C)c(C=Nc3ccc4[nH]c(=O)[nH]c4c3)c2=O)cc1C	-1	2	1	6	5	/
CCOC(=O)C1=C(C)N=c2s/c(=C\c3ccc(O)c([N+](=O)[O-])c3)c(=O)n2C1c1ccccc1OC (stereo not drawn)	-6	9	37*	21	4	63*
c1ccc(-c2csc(Nc3ccc4c(c3)OCO4)n2)cc1	1	/	31*	/	10	27
Cc1cccc(-c2n[nH]c(=S)n2/N=C/C=C/c2ccco2)c1	14	5	22	33	5	/
Cc1nc2ccc(S(=O)(=O)NCC(=O)NCc3ccccc3Cl)cc2s1	/	/	0	/	3	/
COc1ccccc1N1C(=O)C2C(c3ccc(F)cc3)NN(C(=O)c3ccc(C)cc3)C2C1=O (stereo not drawn)	-4	6	34*	1	1	24
CC(C)[C@H](NC(=O)c1ccc(Cl)c(Cl)c1)C(=O)N1CCC[C@H]1C(=O)NCCc1ccccc1Cl	4	/	-6	/	-11	/
Cc1nnc(Nc2ccc(C(=O)O)cc2)[nH]c1=O	-2	2	-3	-2	0	/
COc1ccc(Cn2cc(CN3[C@@H](Cc4ccccc4)COc4cc(Br)ccc4S3(=O)=O)nn2)cc1	/	/	2	/	-5	/
CCCCOc1ccc(CSC(=N)N)cc1Cl	-8	1	38*	-2	-3	22
O=C(CCl)Nc1ccc(C(=O)NCC2COc3ccccc3O2)cc1 (stereo not drawn)	/	/	1	/	0	/
COc1ccc(-c2sc3cc4c(cc3c2C#CC2(N)CCCCC2)OCO4)cc1	-1	-9	32*	-49	0	30*
O=C(NC(CC1=CCCCC1)c1ccc2ccccc2c1)C(F)(F)F (stereo not drawn)	-3	/	-8	/	-5	/
CCCCOc1ccc2c(c1)C(=O)c1cc(O)ccc1-2	5	19	44*	35	9	54*
Cc1cccc(NC(=O)CN2C(=O)S/C(=C\c3ccc(O)c([N+](=O)[O-])c3)C2=O)c1	-5	27	34*	22	9	60*
SMILES	TCR CD3 inh	DAGLB inhibitor	mABHD4 FP	HTRA1 inh	SIAE primary	mABHD4 conf
Nn1c(SCc2ccc(Br)cc2)nnc1-c1ccccn1	6	-1	-3	1	-4	/
COc1cccc2[nH]c3ccccc3c(=O)c12	/	-1	/	3	/	/
CCN(Cc1ccccc1)c1ccc(/C=N/N=C(N)N)cc1	0	4	46*	23	6	62*
Cc1cc(NS(=O)(=O)C2CCN(C(=O)Cc3ccc(Cl)c(Cl)c3)CC2)no1	/	/	3	/	-2	/
Cc1cc([N+](=O)[O-])ccc1N=Nc1c(N)[nH]n(-c2ccccc2)c1=O	8	8	30*	3	9	41*
COc1cc(C=Nn2c(-c3ccccc3F)n[nH]c2=S)ccc1OCc1ccccc1	/	/	-9	/	4	/
CCOC(=O)[C@]12CCCCC/C=C\1N(Cc1ccc(OC)cc1)C(=O)[C@H]2CC(=O)NCc1cccs1	/	/	-3	/	1	/
C[C@@H]1OC(C2CCCCC2)N(C)[C@H]2C[C@H]3c4[nH]c5c(-c6ccccc6)cccc5c4CCN3C(=O)[C@@H]12 (stereo partly drawn)	4	/	6	/	1	/
CC(C)(C)c1ccc(/C=C2\Oc3cc(OC(=O)N4CCOCC4)ccc3C2=O)cc1	1	-3	67*	-2	-4	57*
CC1CCN(c2ccc(C(=O)O)cc2NS(=O)(=O)c2ccc(F)cc2)CC1	/	/	28	/	6	/
CCN(CC)S(=O)(=O)c1ccc2c(c1)NC(=O)C1CCCN21 (stereo not drawn)	-9	-1	31*	-7	-8	44*
CCN(CC)S(=O)(=O)c1ccc(N2CCCCC2)c(NC(=O)C2CSC3(C)CCC(=O)N23)c1 (stereo not drawn)	0	-6	40*	-9	3	36*
COc1cccc(Nc2ccc(C(=O)O)cc2N)c1	1	2	22	15	-2	/
c1ccc2sc(Nc3nc4cc5c(cc4s3)OCO5)nc2c1	-8	-3	7	-3	7	/
O=C(CCS(=O)(=O)c1ccccc1)Nc1ccc(F)cc1Cl	/	/	5	/	1	/
CCC(=O)NC1=C(Cl)C(=O)C(NC(=O)CC)=C(Cl)C1=O	-3	-2	34*	7	7	40*
COc1cc(/C=N/Nc2ccc(S(N)(=O)=O)cc2[N+](=O)[O-])cc(OC)c1O	-1	32	15	32	-4	/
COc1ccc(NC(=O)C(c2cc3c(cc2[N+](=O)[O-])OCO3)N2CCN(C=O)CC2)cc1 (stereo not drawn)	2	-1	31*	5	9	0
Cc1ccccc1NC(=O)Cc1nc(COC(=O)CCc2ccccc2)cs1	4	-5	53*	-6	-3	48*
CCOc1ccc(CCNC(=O)c2ccc3[nH]ccc3c2)cc1OCC	/	/	0	/	0	/
